High-throughput results (PubChem)
An excerpt weighted towards active compounds, which were near 1.9% of everything screened.
TLR9-MyD88 inh: inhibitors of TLR9-MyD88 association in cells, primary screen, cell-based, CHO, BLA complementation, fluorescence; Toll-like receptor 9 (Homo sapiens) + Myeloid differentiation primary response protein …; CCF4 FRET ratio; inhibition, % at 4.98 µM; hit rate 0.21% among 340,000; AID 504734, 2011;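 active means inhibition above the mean over all tested compounds plus 3 SD, cut at about 21% in these data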;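 further: 0% = DMSO only wells and 100% = clavulanate BLA inhibitor control wells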
NTR1 ag: agonists of human NTR1, primary screen, imaging, U2OS cells, beta-arrestin-GFP, high content. Neurotensin receptor type 1 (Homo sapiens), P30989. NTR1-U2OS beta-arrestin-GFP spot imaging, agonist mode. activation, % at 20 µM. hit rate 0.17% among 330,000;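 active means activation at or above 40% of the spot to cytoplasm intensity ratio, with at least 20 cells analyzed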;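 further: 0% = DMSO without peptide and 100% = 100 nM NTR1 peptide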
Target sequence (P30989 whole entry, looked up): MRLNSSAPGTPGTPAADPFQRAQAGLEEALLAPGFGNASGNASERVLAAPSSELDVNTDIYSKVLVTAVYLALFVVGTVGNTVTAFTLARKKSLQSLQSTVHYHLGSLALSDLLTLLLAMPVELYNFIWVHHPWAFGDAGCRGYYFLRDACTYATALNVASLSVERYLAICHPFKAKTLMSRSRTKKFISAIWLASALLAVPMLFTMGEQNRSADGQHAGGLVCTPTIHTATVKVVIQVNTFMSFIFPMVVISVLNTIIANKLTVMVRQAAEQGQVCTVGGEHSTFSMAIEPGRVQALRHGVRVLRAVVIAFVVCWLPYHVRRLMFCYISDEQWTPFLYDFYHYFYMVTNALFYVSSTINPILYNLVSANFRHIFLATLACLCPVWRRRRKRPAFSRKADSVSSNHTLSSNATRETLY
MC4R antag cAMP: MC4R antagonists of cAMP signaling, primary screen, cell-based, TR-FRET, antagonist arm of biased-ligand search; Melanocortin receptor 4 (Homo sapiens), P32245; MC4R-expressing cells, MTII-stimulated cAMP, LANCE TR-FRET; inhibition, % at 6.5 µM; hit rate 0.48% among 360,000; AID 540295, 2011;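 active means inhibition above its plate's cutoff, the mean of tested wells on that plate plus 3 SD, cut at about 29% in these data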;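 further: 0% = Melanotan II alone and 100% = Melanotan II plus saturating MCL0020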
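Assay system: human MC4R-expressing U2OS cells; reagent: Melanotan II stimulation of cells; dosing: 6.5 µM single dose; timing: compound 30 min, challenge 1 h, detection 1 h; signal: TR-FRET cAMP assay; replicates: one well per compound, no replicates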
NOD2 RIPK2 PPI: NOD2-RIPK2 binding disruptors in cells, primary screen, fluorescence, CHO cells, BLA complementation; Receptor-interacting serine/threonine-protein kinase 2 (Homo sapiens), O43353; CCF4 ratio; inhibition, % at 4.98 µM; hit rate 0.38% among 360,000; AID 624267, 2012; in the data active means inhibition above about 21%;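 further: 0% = vehicle only and 100% = reference blocker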
MC4R ag barr: MC4R agonists recruiting beta-arrestin, primary screen, cell-based, luminescence, agonist arm of biased-ligand search. Melanocortin receptor 4 (Homo sapiens), P32245. U2OS MC4R beta-arrestin complementation; percent of melanotan II response, DMSO zero. activation, % at 8.9 µM. AID 540308, 2011. hit rate 0.98% among 360,000;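 active means activation above a per-plate cutoff, the mean activation of sample wells on that plate plus 3 SD, cut at about 8% in these data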
TLR4-MyD88 BLA: inhibitors of TLR4-MyD88 association in cells, primary screen, cell-based, HeLa CL3-4, BLA complementation, FRET ratio; inhibition, % at 8.4 µM; HeLa CL3-4 TLR4/MyD88 BLA complementation; AID 861, 2007; hit rate 0.18% among 200,000; Toll-like receptor 4 (Homo sapiens) + Myeloid differentiation primary response protein …; in the data active means inhibition above about 25%;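 further: 0% = vehicle and 100% = reference inhibitor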
Numbers without * were called inactive; x = not tested or not shown.

SMILES | TLR9-MyD88 inh | NTR1 ag | MC4R antag cAMP | NOD2 RIPK2 PPI | MC4R ag barr | TLR4-MyD88 BLA
Oc1cc(-c2ccc(N3CCCCC3)nc2)cc2cccnc12 | 15 | 8 | 5 | 22* | 0 | x
O=C(NCc1ccccc1Cl)c1csc([C@@H]2O[C@H](CO)[C@H](O)[C@H](O)[C@H]2O)n1 | x | x | 0 | -6 | -1 | x
C=CCNc1nc(Nc2ccc([N+](=O)[O-])cc2)nc(N2CCCC2)n1 | -4 | 4 | 11 | -10 | -2 | 2
CC1CCN(S(=O)(=O)c2ccc(NC(=O)Cn3nnc(-c4ccccc4)n3)cc2)CC1 | 11 | 17 | -4 | 1 | 37* | 3
COc1ccccc1CN(C)C[C@H]1OCc2cnnn2CCCC(=O)N([C@H](C)CO)C[C@@H]1C | -11 | x | 9 | -7 | -1 | x
N#CCC(CNc1ncc(C(F)(F)F)cc1Cl)OC(=O)c1cccc([N+](=O)[O-])c1 (stereo not drawn) | 0 | 4 | -1 | -19 | 9.1* | 17
CN1OC[C@@H]2CN(Cc3ccccc3)[C@H](c3cccc(-c4ccccc4)c3)C[C@@H]21 | 3 | x | 8 | 11 | -1 | x
Cc1c(C(=O)OCC(=O)Nc2ccc(N3CCOCC3)cc2)oc2ccccc12 | 0 | 1 | -2 | 4 | 9.2* | x
CCc1ccc(S(=O)(=O)/N=C2\C=C(Nc3cccc(C(=O)O)c3)C(=O)c3ccccc32)cc1 | -4 | 2 | -12 | 2 | -3 | x
CCOc1ccc(-n2c(C)cc(C(=O)CCl)c2C)cc1 | -2 | 12 | 1 | 8 | -4 | 20
CCS(=O)(=O)N1CCN=C1SCc1ccc(F)cc1 | -2 | 0 | 1 | -9 | -1 | x
O=C(CCl)Nc1cccc(Oc2ccccc2)c1 | 0 | -1 | -5 | -5 | 8.9* | 14
CC(C)(C)OC(=O)CNC(=O)c1nc[nH]c1C(=O)NCc1ccccc1 | 1 | 0 | 4 | -2 | 1 | x
O=C(c1ccccc1)c1cc2cc(Cl)ccc2[nH]1 | 4 | 2 | 2 | -12 | 8.3* | x
COc1cccc(C2C=C(c3cccs3)Nc3ncnn32)c1OC (stereo not drawn) | 45* | 0 | -1 | 48* | -1 | 3
COc1ccc(C2CC(c3ccc4ccccc4c3)=NN2C(=O)CNC2CCCCC2)cc1 (stereo not drawn) | -9 | 20 | 2 | 1 | 8.5* | -1
Cc1ccc(NC(=O)NCCSc2ccc(C)cc2)cc1 | -2 | 1 | 12 | 7 | 8.5* | -10
COc1ccccc1NC(=O)c1cc2cc(Br)ccc2oc1=N | -2 | 6 | -6 | -10 | 8.3* | x
CN(C)c1ccc(S(=O)(=O)c2ccc(Cl)cc2)cc1 | -4 | 0 | -5 | -4 | 8.3* | -7
CCc1ccc(S(=O)(=O)/N=C2/C=C(Sc3ncn[nH]3)C(=O)c3ccccc32)cc1 | -14 | x | 60* | -2 | -1 | -10
O=[N+]([O-])c1ccc(CSc2ccc(S(=O)(=O)N3CCOCC3)cn2)cc1 | -3 | 0 | 0 | -9 | -5 | x
Cc1ccc(C(CNS(=O)(=O)c2ccc(F)cc2C)N2CCN(C)CC2)cc1 (stereo not drawn) | -5 | 0 | 8 | 1 | -1 | x
CCc1nc2ccc(C(=O)N3CCCC(C(N)=O)C3)cn2c1N(C=O)CC (stereo not drawn) | x | x | 7 | -5 | -1 | x
Cc1c(C(=O)NC2CCCc3ccccc32)oc2ccc(S(=O)(=O)N3CCCCC3)cc12 (stereo not drawn) | -6 | 4 | 17 | -5 | 0 | 0
Cc1cc(N2CCN(C(C(=O)NC3CCCC3)c3ccc(-c4ccccc4)cc3)CC2)c2ccccc2n1 (stereo not drawn) | x | x | x | 1 | x | x
SMILES | TLR9-MyD88 inh | NTR1 ag | MC4R antag cAMP | NOD2 RIPK2 PPI | MC4R ag barr | TLR4-MyD88 BLA
C=CCOC(=O)C1=C[C@@H](c2ccc(Br)cc2)C[C@@H](OCc2ccc(CO)cc2)O1 | 4 | 6 | 5 | -17 | 2 | -5
Cc1ccc2nc(NC(=O)CSCc3ccccc3)sc2c1 | 4 | 2 | -5 | -4 | 8.9* | 9
CNC[C@H](CC1CCCCC1)NC[C@H](Cc1ccccc1)NCCC12CC3CC(CC(C3)C1)C2 | -7 | 5 | 27 | 14 | 26* | x
O=C1/C(=C/c2cccnc2)Oc2cc(OS(=O)(=O)c3ccc(Cl)cc3)ccc21 | -5 | 20 | 9 | 6 | -1 | 6
CC(Sc1nnc(C2CC2)n1C1CC1)C(=O)N(C)Cc1cccc(F)c1 (stereo not drawn) | 9 | -1 | 18 | 2 | 1 | x
COc1ccc2c(c1)c(N=NC(N)=S)c(O)n2CC(=O)c1ccccc1 | 12 | 1 | -1 | 11 | 12* | x
O=C(NC1CCCCC1)C(c1ccccc1F)n1c(=O)c(-c2ccco2)nc2ccccc21 (stereo not drawn) | x | x | x | -2 | x | x
O=C(CCl)Nc1ccc(-c2ccccc2)cc1 | 1 | 6 | 13 | -3 | 9.1* | -13
COc1cccc(C(=O)Nc2ccc3nc(N4CCN(c5ncccn5)CC4)cc(C)c3c2)c1OC | x | 47* | x | x | x | -2
Cc1cc(C)cc(NC(=O)Cn2nnc(C(=O)NCc3ccccc3Cl)c2N)c1 | -6 | 0 | 0 | 12 | 10* | x
Cc1cc(C)c(S(N)(=O)=O)c(C)c1N(C)S(=O)(=O)c1ccc(Cl)cc1 | 10 | 3 | 6 | -8 | -5 | x
O=C(NCC1CCN(Cc2ccccc2)CC1)[C@H]1O[C@@H](n2ccc(=O)[nH]c2=O)[C@H](O)[C@@H]1O | x | x | x | 2 | x | x
N#CC(C#N)=C1SC(=Nc2ccccc2)C(=Nc2ccccc2)N1c1ccccc1 | -11 | x | 11 | -10 | 0 | x
CCOc1ccc(Cn2nnc(C(=O)Nc3cc(C)cc(C)c3)c2N)cc1 | -3 | 5 | -9 | -3 | 9.4* | -4
CCC(C(=O)NC(C)(C)C)n1c(-c2cccc(NC(C)=O)c2)nc2ccccc21 (stereo not drawn) | x | x | x | -7 | x | x
Nc1nonc1C(=O)NCCN=Cc1cc(Cc2ccccc2)cc(Br)c1O | 6 | 31 | 5 | -2 | 9.2* | 2
Cc1ccc(Nc2cc(C)nn2-c2nc(C)cc(=O)[nH]2)cc1 | 41* | 19 | 13 | 53* | -3 | 16
Nc1ccc(S(=O)(=O)Nc2nccc(/C=C/c3ccc([N+](=O)[O-])cc3)n2)cc1 | 4 | 0 | 13 | -14 | 2 | x
COCCn1c(=O)[nH]c(=O)c2c(C(F)(F)F)cc(-c3cccs3)nc21 | 11 | 22 | 21 | 1 | -1 | -3
